Hits are enriched below; roughly 9.5% of the tested compounds scored in any of these assays.
M1 ag = activates the M1 muscarinic receptor; CHO-M1 cells, Fluo-4 calcium fluorescence, agonist mode; active compounds read high; B-score at 10 µM; 3% of 64,000 active; AID 626;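 active = fluorescence rise, raw or as B-score row- and column-corrected plate score, outside the 99.7% band of its plate's samples, either direction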
D1 mod = D1 dopamine receptor (human) allosteric modulation. P21728. AID 641. 5.9% of 58,000 active. HEK293 D1, CRE-luciferase, dopamine EC30 potentiation; actives deviate in either direction. B-score at 10 µM;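 active = luminescence count or its row- and column-corrected plate score outside the 99.7% band of the plate's sample wells, on either side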
HEK293 NFkB inh = inhibitors of the PMA/ionomycin-induced NF-kB reporter in HEK293 cells | AID 465 | HEK-293 NF-kB luciferase reporter, luminescence | 0.21% of 62,000 active | inhibition, % at 3 µM;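 active = inhibition above the mean of all tested compounds plus 3 SD, cut at about 40% in these data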;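 also: 0% = stimulated DMSO wells and 100% = 10 µM reference inhibitor 5653914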
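Timing: 1 h pretreatment, 16 h stimulation, 37 °C; system: HEK-293 cells with stable firefly luciferase reporter driven by four HIV NF-kB elements; doses: 3 µM once, 0.30% DMSO; measured by: luciferase luminescence; control set: DMSO and 10 µM reference inhibitor; repeats: single test; reagent: PMA plus ionomycin mix as NF-kB-activating stimulus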
mHtt clearance = compounds clearing mutant huntingtin protein. HeLa Exon1htt(103Q)mCFP, aggregate imaging; zero = plate's median compound well. inhibition, % at 1.5 µM. 0.42% of 47,000 active;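 active = inhibition of aggregate fluorescence above about 70%, also judged a hit by eye on the cell image, limit read from the data, passing the limit was not always enough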;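 also: cells exposed to compound for three days before fixation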
M1 antagonist = blocks the rat M1 muscarinic receptor response to acetylcholine | P08482 | CHO-M1 cells, Fluo-4 calcium, ACh EC80 antagonist mode; active compounds read low | B-score at 10 µM | 3.4% of 64,000 active | AID 628;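 active = calcium fluorescence response, raw or row-and-column corrected B-score, differing from the plate sample mean either way at a set confidence level, mostly lower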
Target sequence (P08482 whole entry, looked up): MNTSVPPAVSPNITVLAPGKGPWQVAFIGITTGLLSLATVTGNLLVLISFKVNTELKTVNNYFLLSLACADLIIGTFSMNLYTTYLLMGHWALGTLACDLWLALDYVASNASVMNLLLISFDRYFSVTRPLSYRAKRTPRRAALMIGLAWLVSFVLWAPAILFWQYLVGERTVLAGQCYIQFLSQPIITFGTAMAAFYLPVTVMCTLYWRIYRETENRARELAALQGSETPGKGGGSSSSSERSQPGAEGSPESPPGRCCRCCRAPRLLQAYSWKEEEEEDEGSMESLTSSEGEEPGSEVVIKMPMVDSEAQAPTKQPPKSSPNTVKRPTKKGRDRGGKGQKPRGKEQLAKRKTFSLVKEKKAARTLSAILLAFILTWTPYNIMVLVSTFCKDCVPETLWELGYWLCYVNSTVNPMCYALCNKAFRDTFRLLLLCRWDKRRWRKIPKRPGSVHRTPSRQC
Jurkat viability = cytotoxicity toward Jurkat cells | Jurkat E6.1 viability, ATP luminescence, 48 h | inhibition, % at 4 µM | 1.2% of 56,000 active | AID 463;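 active = inhibition above the mean inhibition of all tested compounds plus 3 SD, cut at about 28% in these data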
An asterisk follows results filed as active; . = not tested or not shown.

SMILES	M1 ag	D1 mod	HEK293 NFkB inh	mHtt clearance	M1 antagonist	Jurkat viability
O=C(O)C1CCCCC1C(=O)NCCc1c[nH]c2ccccc12 (centres undefined)	0.169	-5.08*	22.8	20.4	0.00952	-4.3
COc1ccc(N2CCN(CC(O)COc3ccc4c(c3)CCC4)CC2)cc1 (centres undefined)	.	.	.	-31.0	.	.
Cc1ccc(NC(=O)c2cccc(N3C(=O)CCC3=O)c2)nc1	-0.828	-2.1	-0.2	-36.8	0.601	-2.9
CN(C)c1ccc(C=C2C(=O)OC(C)(C(C)(C)C)OC2=O)cc1 (centres undefined)	.	.	.	-3.9	.	.
Clc1cccc(Cl)c1COc1ccccn1	0.165	-1.5	8.6	-28.9	-0.0186	3.0
COc1cc(OC)cc(-c2cc3nc4c(c(N5CCN(c6cnccn6)CC5)n3n2)CCCC4)c1	2.45	-3.35*	-5.9	.	-0.304	-5.6
CS(=O)(=O)N(CC(=O)N1CCc2ccccc2C1)c1ccc2c(c1)OCO2	0.366	-0.222	3.8	.	-0.02	1.9
COc1ccc(S(=O)(=O)N(CCCN2CCCC2=O)Cc2cc3c(C)cc(C)cc3[nH]c2=O)cc1	5.06*	-1.82	-9.1	.	-0.0652	-11.3
Clc1ccc2nc(NC3=NCN(CCN4CCOCC4)CN3)nc(-c3ccccc3)c2c1	0.8	-0.321	-2.5	.	-15*	11.5
N#CC1=C(N)Oc2n[nH]c(-c3ccc(F)cc3)c2C1c1cccnc1 (centres undefined)	0.0201	4.82*	5.9	.	-0.656	.
O=S(=O)(NC(=NC1CCCC1)C(F)(F)F)c1ccccc1	0.00158	0.0583	0.6	.	0.686	-2.5
Cc1nc2cc(N3CCCCC3)c(NC(=O)c3cccnc3)cc2c(=O)n1Cc1ccccc1	-0.134	-0.0839	3.4	37.5	2.83*	-5.5
COc1ccc(S(=O)(=O)Nc2cc(C)cc(C)n2)c2ccccc12	0.0754	0.531	15.3	86.5*	0.0707	-2.9
Clc1ccc2nc(N3CCCCC3)[nH]c2c1	1.24	-4.95*	-39.6	.	-0.465	6.1
NC1=NS(=O)(=O)NC1c1cccc(Cl)c1 (centres undefined)	.	.	.	25.1	.	.
COC(=O)c1cc(C(=O)OC)cc(N2C(=O)CC(NNC(=O)c3ccccc3Br)C2=O)c1 (centres undefined)	.	.	.	84.9*	.	.
c1cncc(-c2nnc(-c3cccs3)o2)c1	-0.4	0.112	11.0	2.9	1.21	.
COc1ccc(C(=O)c2ccc(OC)c(N)c2)cc1N	0.00768	0.458	19.5	-184.5	0.928	62.3*
COCC(=O)Nc1nc2ccc(C)cc2s1	-0.124	-4.95*	-34.3	.	0.0898	-1.1
CCN(CC)CCCN1C(=O)C(=O)/C(=C(/O)c2ccccc2)C1c1cc(OC)ccc1OC (centres undefined)	-1.97	.	.	.	0.686	.
COc1cccc(-n2nc(-c3ccnn3-c3ccc(C)cc3)c(=O)n(C)c2=O)c1	.	.	.	42.3	.	.
COc1ccc2cnn(-c3ccccc3C)c(=O)c2c1OC	0.0369	-0.141	.	.	0.668	.
COc1ccccc1S(=O)(=O)Cc1ccc(C(=O)NCc2cccs2)o1	0.0257	-0.101	4.6	.	2.17*	-5.3
CCOC(=O)CCc1c(C)nc2cc(-c3ccccc3OC)[nH]n2c1=O	-0.0528	.	6.4	.	2.11*	-0.9
CCOC(=O)c1c(NC(=O)CSc2nc3cccnc3n2C)sc(C(C)=O)c1C	0.532	.	14.9	.	-0.209	13.7
SMILES	M1 ag	D1 mod	HEK293 NFkB inh	mHtt clearance	M1 antagonist	Jurkat viability
O=C(NC1CCC(NC(=O)C(F)(F)C(F)F)CC1)C(F)(F)C(F)F (centres undefined)	-1.2	-3.24*	15.0	.	0.101	3.5
Nc1c(C(=O)Nc2ccc3c(c2)OCCO3)nnn1CCc1ccccc1	1.5	-0.0221	16.1	-0.3	-0.364	80.5*
Cc1noc(/C=C/N(C)C)c1S(=O)(=O)N1CCc2ccccc21	1.22	0.564	23.4	.	1.3*	-0.6
O=C(NCc1ccccn1)c1ccc(Cn2cc(Br)cn2)o1	0.0587	-1.45	0.7	.	2.32*	0.9
COC(=O)/C=c1/s/c(=C(/C#N)C(=O)N2CCCCC2)n(-c2ccccc2)c1=O	0.0472	.	.	.	0.0695	.
C=CCN(C(=O)c1ccccc1)c1ccc(OC)cc1	0.176	0.819	4.4	32.7	0.664	49.0*
O=C(Nc1cccc2cccnc12)c1cccnc1	0.476	0.55	8.5	.	0.235	-3.6
COc1ccc(OC)c(C(=O)CSc2nnc(-c3cccnc3)n2C)c1	-0.0908	0.0462	12.9	22.0	0.417	-10.8
CCN1/C(=C/C(C)=O)Sc2ccc(OC)cc21	0.15	0.228	15.5	.	-0.933	2.1
Cc1ccc(NC(=O)c2oc3ccccc3c2NC(=O)c2ccc3c(c2)OCO3)cc1	0.358	0.228	9.0	31.0	-0.363	-2.0
COc1cccc(C2CC(c3ccccc3)Nc3nc(N)nn32)c1 (centres undefined)	1.98	5.32*	-2.6	.	-0.416	-6.4
CCOC(=O)c1sc(NC(=O)CSc2nc3c(cc2C#N)CCCCCC3)c(C#N)c1C	0.194	0.284	-5.7	-24.2	0.0663	-4.2
CCCc1[nH][nH]c(=O)c1C(c1ccccc1)C(C#N)C#N (centres undefined)	0.0239	0.00735	11.8	9.4	1.22*	.
O=C(Nc1ccc(-c2noc(-c3cccs3)n2)cc1)c1cccnc1	0.169	-1.58	-50.0	14.8	-0.583	7.6
O=c1c2ccccc2nnn1CSc1nnc(-c2cccs2)n1Cc1ccccc1	1.15	-0.79	-21.3	.	-0.492	28.5*
c1csc(-c2ncc3ccccn23)c1	-0.552	-3.8*	3.5	-46.1	0.104	-8.4
CCOC(=O)C1=C(C)NC(=O)NC1/C(C)=C/c1ccccc1 (centres undefined)	0.0464	0.595	19.9	.	0.376	-0.4
CC(C)OCCCN1C(=O)c2[nH]nc(-c3ccccc3O)c2C1c1cccc(Cl)c1 (centres undefined)	0.837	.	7.4	.	0.723	7.5
O=C(c1ccc(Cl)c(F)c1F)N1CCOCC1	.	.	.	-9.8	.	.
c1ccc2c(c1)Cc1cc(CN3CCOCC3)ccc1-2	-1.98	-0.741	-19.8	.	-0.861	-4.9
Cc1c(C(=O)N2CC(C)OC(C)C2)sc2nc(-c3ccc(F)cc3)cn12 (centres undefined)	-0.397	-3.01*	-4.6	.	0.339	2.9
O=C(Nc1ccc(N2CCCCC2)c(Cl)c1)c1cccnc1	0.0227	0.0137	36.0	.	-0.15	32.9*
Cc1cccc(N2C(=O)CC(N3CCC(c4nc5ccccc5[nH]4)CC3)C2=O)c1 (centres undefined)	.	.	.	18.7	.	.
Cc1csc(C(C#N)C(=O)c2cc3ccccc3o2)n1 (centres undefined)	-0.745	-3.82*	-33.1	.	-1.65	.
Cc1ccc(S(=O)(=O)CCSc2nc(C)cc(C(F)(F)F)c2C#N)cc1	.	.	.	-370.9	.	.
Cc1ccccc1-n1nc(C)c2cc(C(=O)NCc3cccnc3)sc21	-0.106	-4.69*	6.6	16.6	-0.356	7.9
Cc1cc(NC(=O)CCCSc2nc(-c3ccco3)cc(C(F)(F)F)n2)n(-c2ccccc2)n1	.	.	.	-39.0	.	.
